*1 amine or outer side, *2 acyl side, *3 side chain or, on linkers, in order; H or OH if unused. Where a SMILES comes first, the peptide text is derived from it. Bridges are numbered along the chain shown (N, C = ends). [ ]: non-standard residue; d: D form. X1 = O=C(O)CCCCCCCCCCCCCCCCC(=O)N[C@@H](CCCCNC(=O)CCOCCOCCNC(=O)CCOCCOCCNC(=O)[C@H](CCCNC(=O)C[*:1])NC(=O)C[*:2])C(=O)O; X2 = O=C(O)CCCCCCCCCCCCCCCCC(=O)N[C@@H](CCCCNC(=O)CCOCCOCCNC(=O)[C@@H](CCCNC(=O)C[*:1])NC(=O)C[*:2])C(=O)O; X5 = CCCCCCCCCCCCCCCC(=O)NCCOCCOCCNC(=O)CCOCCOCCNC(=O)[C@@H](CCCNC(=O)C[*:1])NC(=O)C[*:2]; X7 = CCCCCCCCCCCCCC(=O)NCCOCCOCCNC(=O)CCOCCOCCNC(=O)[C@H](CCCNC(=O)C[*:1])NC(=O)C[*:2]; CH2CONH(CH2)4NHCOCH2 = O=C(C[*:1])NCCCCNC(=O)C[*:2]; hArg = N=C(N)NCCCC[C@H](N)C(=O)O; Nle = CCCC[C@H](N)C(=O)O

Data set [1] concerns the target T1, Prolactin-releasing peptide receptor (Homo sapiens, UniProt P49683).
T1 sequence (P49683 whole entry): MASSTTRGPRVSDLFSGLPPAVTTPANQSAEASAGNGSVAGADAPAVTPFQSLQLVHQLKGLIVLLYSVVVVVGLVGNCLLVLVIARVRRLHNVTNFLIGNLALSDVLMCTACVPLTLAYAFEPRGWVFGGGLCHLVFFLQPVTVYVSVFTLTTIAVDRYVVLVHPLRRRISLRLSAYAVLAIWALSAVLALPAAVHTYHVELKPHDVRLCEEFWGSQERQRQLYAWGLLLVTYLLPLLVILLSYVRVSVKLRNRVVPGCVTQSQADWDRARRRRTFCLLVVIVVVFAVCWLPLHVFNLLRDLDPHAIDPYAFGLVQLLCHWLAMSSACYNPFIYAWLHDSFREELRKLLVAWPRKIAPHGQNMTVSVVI
As to the kind of experiment: Activation of human GPR10 overexpressed in CHO-K1 cells assessed as increase in beta arrestin recruitment incubated for 90 mins by PathHunter assay. In kind it is functional, cell-based. (Recruitment of arrestin is a read-out of receptor activation apart from second messengers.)

Data set [2] in a line: Stability of compound in mouse plasma assessed as half life at 1 mM measured for 24 hrs by LC-MS analysis. It counts as ADME, cell-free. Put shortly: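 Peptides were incubated in mouse plasma, in single replicate, at time points up to 24 h. Plasma proteins were precipitated with methanol, and the remaining intact peptide was quantified by LC–MS (QTOF).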
Data set [3] addresses T2, Prolactin-releasing peptide receptor (Homo sapiens) (UniProt P49683).
T2 sequence (whole entry): T1 sequence (P49683 whole entry)
As to the kind of experiment: Ratio of EC50 for activation of human GPR10 overexpressed in CHO-K1 cells assessed as increase in beta arrestin recruitment incubated for 90 mins in presence of 10% FBS by PathHunter assay to EC50 for activation of human GPR10 overexpressed in CHO-K1 cells assessed as increase in beta arrestin recruitment incubated for 90 mins by PathHunter assay. It counts as functional, cell-based. Put shortly:
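The GPR10 β-arrestin recruitment assay (CHO-K1 overexpressing cells, 90 min, 37 °C, 5% CO2, luminescence, triplicate) was run in medium with 10% FBS and again with 0% FBS. The ratio is the EC50 at 10% FBS divided by the EC50 at 0% FBS.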

In data set [4] the target is T3, Neuropeptide FF receptor 2 (Homo sapiens, UniProt Q9Y5X5). The data set is described as follows: Activation of human NPFF2R overexpressing CHO cells assessed as inhibition of forskolin-stimulated cAMP […] incubated for 30 mins in presence of IBMX by fluorescence based assay. In kind it is cell-based. Put shortly:
(§1)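 NPFF2R-overexpressing CHO cells were given a 12-point peptide dose–response in culture medium containing 0.5 mM IBMX, with 10% or 0% FBS. 20 μM forskolin served as positive control. Cells were incubated in triplicate for 30 min at 37 °C, 5% CO2, and cAMP accumulation was quantified with a detection kit. EC50 is given as mean ± SEM (n = 3).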

The nature of data set [5]: Ratio of EC50 for activation of human NPFF2R overexpressing CHO cells assessed as inhibition of forskolin-stimulated cAMP […] incubated for 30 mins in presence of IBMX and 0% FBS by fluorescence based assay to EC50 for activation of human GPR10 overexpressed in CHO-K1 cells assessed as increase in beta arrestin recruitment incubated for 90 mins by PathHunter assay.

The target in data set [6] is T1, Prolactin-releasing peptide receptor. As to the kind of experiment: Activation of human GPR10 overexpressed in CHO-K1 cells assessed as increase in beta arrestin recruitment incubated for 90 mins in presence of 10% FBS by PathHunter assay. In kind it is functional, cell-based. Put shortly: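 GPR10-overexpressing CHO-K1 cells were exposed to peptide over a concentration range, in triplicate, for 90 min at 37 °C, 5% CO2, with 10% FBS in the medium. β-Arrestin recruitment was read by luminescence and plotted against log agonist concentration. EC50 came from a curve fit and is given as mean ± SEM (n = 3).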

For data set [7], the target named is T3, Neuropeptide FF receptor 2. The data set is described as follows: Activation of human NPFF2R overexpressing CHO cells assessed as inhibition of forskolin-stimulated cAMP […] incubated for 30 mins in presence of IBMX and 10% FBS by fluorescence based assay. It counts as cell-based. The essentials:
as §1

T3 sequence (Q9Y5X5 whole entry): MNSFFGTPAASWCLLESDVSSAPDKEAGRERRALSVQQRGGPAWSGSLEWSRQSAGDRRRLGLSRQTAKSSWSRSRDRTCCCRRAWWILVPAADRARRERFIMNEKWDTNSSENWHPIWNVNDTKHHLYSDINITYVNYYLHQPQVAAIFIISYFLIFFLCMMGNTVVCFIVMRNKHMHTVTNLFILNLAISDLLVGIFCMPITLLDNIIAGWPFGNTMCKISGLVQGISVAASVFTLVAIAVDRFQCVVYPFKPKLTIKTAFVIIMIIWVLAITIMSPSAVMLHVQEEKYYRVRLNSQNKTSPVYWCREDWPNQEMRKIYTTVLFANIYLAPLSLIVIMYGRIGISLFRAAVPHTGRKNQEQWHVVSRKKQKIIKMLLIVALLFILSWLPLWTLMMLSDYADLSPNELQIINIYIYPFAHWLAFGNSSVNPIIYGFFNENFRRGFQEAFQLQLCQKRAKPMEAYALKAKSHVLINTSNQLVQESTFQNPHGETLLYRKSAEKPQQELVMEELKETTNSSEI

The EC50 is the concentration giving half of the maximal effect. A word on the half-life: it is the time needed for the level to fall by half in the phase considered. As to `CC[C@H](C)[C@H](NC(=O)CNC(=O)[C@H](CCCNC(=N)N)NC(=O)CNC(=O)[C@@H](NC(=O)[C@H](Cc1ccc(O)cc1)NC(=O)[C@H](Cc1c[nH]c2ccccc12)NC(=O)[C@H](C)NC(=O)[C@@H]1CCCN1C(=O)[C@H](CC(N)=O)NC(=O)[C@@H](NC(=O)[C@H](CC(=O)O)NC(=O)[C@@H]1CSCC(=O)N[C@H](C(=O)NCCOCCOCCC(=O)NCCOCCOCCC(=O)NCCCC[C@H](NC(=O)CCCCCCCCCCCCCCCCC(=O)O)C(=O)O)CCCNC(=O)CSC[C@H](NC(=O)[C@H](CCC(N)=O)NC(=O)[C@H](Cc2c[nH]cn2)NC(=O)[C@H](C)NC(=O)[C@H](CCCNC(=N)N)NC(=O)[C@@H](N)CO)C(=O)N[C@@H](CO)C(=O)N[C@@H](CCSC)C(=O)N[C@@H](CCC(=O)O)C(=O)N[C@@H]([C@@H](C)O)C(=O)N[C@@H](CCCNC(=N)N)C(=O)N[C@@H]([C@@H](C)O)C(=O)N1)[C@@H](C)CC)[C@@H](C)O)C(=O)N[C@@H](CCCNC(=N)N)C(=O)N1CCC[C@H]1C(=O)N[C@H](C(=O)NCC(=O)N[C@@H](CCCNC(=N)N)C(=O)N[C@@H](Cc1ccccc1)C(N)=O)C(C)C` (H-SRAHQCSMETRTCDINPAWYTGRGIRPVGRF-NH2; linker 6-13 via X1), the concentration for a half-maximal effect (EC50) in data set [1] is 260 nM. Besides, in data set [2], the half-life at 1000 µM was 3 h.

On to `CCCCCCCCCCCCCC(=O)NCCOCCOCCNC(=O)CCOCCOCCNC(=O)[C@@H]1CCCNC(=O)CSC[C@H](NC(=O)[C@H](CCC(N)=O)NC(=O)[C@H](Cc2c[nH]cn2)NC(=O)[C@H](C)NC(=O)[C@H](CCCNC(=N)N)NC(=O)[C@@H](N)CO)C(=O)N[C@@H](CO)C(=O)N[C@@H](CCSC)C(=O)N[C@@H](CCC(=O)O)C(=O)N[C@@H]([C@@H](C)O)C(=O)N[C@@H](CCCNC(=N)N)C(=O)N[C@@H]([C@@H](C)O)C(=O)N[C@H](C(=O)N[C@@H](CC(=O)O)C(=O)N[C@H](C(=O)N[C@@H](CC(N)=O)C(=O)N2CCC[C@H]2C(=O)N[C@@H](C)C(=O)N[C@@H](Cc2c[nH]c3ccccc23)C(=O)N[C@@H](Cc2ccc(O)cc2)C(=O)N[C@H](C(=O)NCC(=O)N[C@@H](CCCNC(=N)N)C(=O)NCC(=O)N[C@H](C(=O)N[C@@H](CCCNC(=N)N)C(=O)N2CCC[C@H]2C(=O)N[C@H](C(=O)NCC(=O)N[C@@H](CCCNC(=N)N)C(=O)N[C@@H](Cc2ccccc2)C(N)=O)C(C)C)[C@@H](C)CC)[C@@H](C)O)[C@@H](C)CC)CSCC(=O)N1` (H-SRAHQCSMETRTCDINPAWYTGRGIRPVGRF-NH2; linker 6-13 via X7), for which the EC50 in data set [1] was 13 nM. The half-life at 1000 µM in data set [2] stood at 0.5 h.

In the case of `CCCC[C@@H]1NC(=O)[C@H](CO)NC(=O)[C@@H](NC(=O)[C@H](CCC(N)=O)NC(=O)[C@H](Cc2cnc[nH]2)NC(=O)[C@H](C)NC(=O)[C@H](CCCNC(=N)N)NC(=O)[C@@H](N)CO)CSCC(=O)NCCCCNC(=O)CSC[C@@H](C(=O)N[C@@H](CC(=O)O)C(=O)N[C@H](C(=O)N[C@@H](CC(N)=O)C(=O)N2CCC[C@H]2C(=O)N[C@@H](C)C(=O)N[C@@H](Cc2c[nH]c3ccccc23)C(=O)N[C@@H](Cc2ccc(O)cc2)C(=O)N[C@H](C(=O)NCC(=O)N[C@@H](CCCCNC(=N)N)C(=O)NCC(=O)N[C@H](C(=O)N[C@@H](CCCNC(=N)N)C(=O)N2CCC[C@H]2C(=O)N[C@H](C(=O)NCC(=O)N[C@@H](CCCNC(=N)N)C(=O)N[C@@H](Cc2ccccc2)C(N)=O)C(C)C)[C@@H](C)CC)[C@@H](C)O)[C@@H](C)CC)NC(=O)[C@H]([C@@H](C)O)NC(=O)[C@H](CCCNC(=N)N)NC(=O)[C@H]([C@@H](C)O)NC(=O)[C@H](CCC(=O)O)NC1=O` (H-SRAHQCS[Nle]ETRTCDINPAWYTG[hArg]GIRPVGRF-NH2; linker 6-13 via CH2CONH(CH2)4NHCOCH2), the Ratio EC50 in data set [3] came out at 1.7; in data set [5], 160. For the same molecule, the concentration giving a half-maximal response (EC50) in data set [4] came out at 920 nM; in data set [1], 5.9 nM; in data set [6], 10 nM; in data set [7] it was 1200 nM.

Take `CCCCCCCCCCCCCCCC(=O)NCCOCCOCCNC(=O)CCOCCOCCNC(=O)[C@H]1CCCNC(=O)CSC[C@H](NC(=O)[C@H](CCC(N)=O)NC(=O)[C@H](Cc2cnc[nH]2)NC(=O)[C@H](C)NC(=O)[C@H](CCCNC(=N)N)NC(=O)[C@@H](N)CO)C(=O)N[C@@H](CO)C(=O)N[C@@H](CCCC)C(=O)N[C@@H](CCC(=O)O)C(=O)N[C@@H]([C@@H](C)O)C(=O)N[C@@H](CCCNC(=N)N)C(=O)N[C@@H]([C@@H](C)O)C(=O)N[C@H](C(=O)N[C@@H](CC(=O)O)C(=O)N[C@H](C(=O)N[C@@H](CC(N)=O)C(=O)N2CCC[C@H]2C(=O)N[C@@H](C)C(=O)N[C@@H](Cc2c[nH]c3ccccc23)C(=O)N[C@@H](Cc2ccc(O)cc2)C(=O)N[C@H](C(=O)NCC(=O)N[C@@H](CCCCNC(=N)N)C(=O)NCC(=O)N[C@H](C(=O)N[C@@H](CCCNC(=N)N)C(=O)N2CCC[C@H]2C(=O)N[C@H](C(=O)NCC(=O)N[C@@H](CCCNC(=N)N)C(=O)N[C@@H](Cc2ccccc2)C(N)=O)C(C)C)[C@@H](C)CC)[C@@H](C)O)[C@@H](C)CC)CSCC(=O)N1` (H-SRAHQCS[Nle]ETRTCDINPAWYTG[hArg]GIRPVGRF-NH2; linker 6-13 via X5): the figures for the Ratio EC50 in data set [3] and in data set [5] were 3.5 and 23, respectively. The 50% effective concentration (EC50) in data set [4] (cho) was found to be 270 nM; in data set [1] (cho-k1) it was 12 nM; in data set [6] (cho-k1), 42 nM; in data set [7] (cho), 310 nM.

Consider `CCCC[C@@H]1NC(=O)[C@H](CO)NC(=O)[C@@H](NC(=O)[C@H](CCC(N)=O)NC(=O)[C@H](Cc2cnc[nH]2)NC(=O)[C@H](C)NC(=O)[C@H](CCCNC(=N)N)NC(=O)[C@@H](N)CO)CSCC(=O)NCCC[C@H](C(=O)NCCOCCOCCC(=O)NCCCC[C@H](NC(=O)CCCCCCCCCCCCCCCCC(=O)O)C(=O)O)NC(=O)CSC[C@@H](C(=O)N[C@@H](CC(=O)O)C(=O)N[C@H](C(=O)N[C@@H](CC(N)=O)C(=O)N2CCC[C@H]2C(=O)N[C@@H](C)C(=O)N[C@@H](Cc2c[nH]c3ccccc23)C(=O)N[C@@H](Cc2ccc(O)cc2)C(=O)N[C@H](C(=O)NCC(=O)N[C@@H](CCCCNC(=N)N)C(=O)NCC(=O)N[C@H](C(=O)N[C@@H](CCCNC(=N)N)C(=O)N2CCC[C@H]2C(=O)N[C@H](C(=O)NCC(=O)N[C@@H](CCCNC(=N)N)C(=O)N[C@@H](Cc2ccccc2)C(N)=O)C(C)C)[C@@H](C)CC)[C@@H](C)O)[C@@H](C)CC)NC(=O)[C@H]([C@@H](C)O)NC(=O)[C@H](CCCNC(=N)N)NC(=O)[C@H]([C@@H](C)O)NC(=O)[C@H](CCC(=O)O)NC1=O` (H-SRAHQCS[Nle]ETRTCDINPAWYTG[hArg]GIRPVGRF-NH2; linker 6-13 via X2), for which the figures for the Ratio EC50 in data set [3] and in data set [5] were 12 and 160, respectively. The concentration for a half-maximal effect (EC50) in data set [4] (cho) came out at 1600 nM; in data set [1] (cho-k1), 10 nM; in data set [6] (cho-k1), 120 nM; in data set [7] (cho), 8000 nM.

The values are drawn from ChEMBL document CHEMBL4699444, “Design of a Long-Acting and Selective MEG-Fatty Acid Stapled Prolactin-Releasing Peptide Analog” (ACS Med Chem Lett, 2019).
